Hits are enriched below; roughly 3.4% of the tested compounds scored in any of these assays.
MC4R antagonist = MC4R antagonists of cAMP signaling, primary screen, cell-based, TR-FRET, antagonist arm of biased-ligand search; Melanocortin receptor 4 (Homo sapiens), P32245; AID 540295, 2011; 0.48% of 360,000 active; inhibition, % at 6.5 µM; MC4R-expressing cells, MTII-stimulated cAMP, LANCE TR-FRET;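 active means inhibition above its plate's cutoff, the mean of tested wells on that plate plus 3 SD, cut at about 29% in these data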;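 further: 0% = Melanotan II alone and 100% = Melanotan II plus saturating MCL0020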
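Material – human MC4R-expressing U2OS cells · Repeats – no replicates · Detection – TR-FRET with Eu-cAMP and labeled anti-cAMP, 671 nm · Times – compound 30 min, challenge 1 h, detection 1 h · Compound – single nominal compound dose of 6.5 µM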
ANO1 block = TMEM16A chloride channel inhibitors, primary screen, cell-based, HTS; Anoctamin-1 (Mus musculus), Q8BHY3; 1.2% of 310,000 active; HEK293 TMEM16A/YFP iodide influx fluorescence, ionomycin; normalized B-score (activity score, 25-100; higher = stronger inhibition) at 10 µM; AID 588511, 2011;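 active means ratio plate-corrected score three or more library SD toward inhibition, starting fluorescence score within five deviations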;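 further: score derived from kinetic fluorescence span divided by baseline fluorescence per well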
HTR2A ag = mouse Htr2a agonists via beta-arrestin recruitment, primary screen, cell-based, luminescence | CHO-K1 mHTR2A beta-arrestin complementation; percent of 30 µM serotonin response | 5-hydroxytryptamine receptor 2A (Mus musculus), P35363 | activation, % at 7.6 µM | 0.66% of 360,000 active;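 active means activation above a run cutoff, the mean activation of all tested compounds plus 3 SD, cut at about 14% in these data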;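 further: 0% = plate median of compound wells and 100% = 30 µM serotonin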
Target sequence (P35363 whole entry, looked up): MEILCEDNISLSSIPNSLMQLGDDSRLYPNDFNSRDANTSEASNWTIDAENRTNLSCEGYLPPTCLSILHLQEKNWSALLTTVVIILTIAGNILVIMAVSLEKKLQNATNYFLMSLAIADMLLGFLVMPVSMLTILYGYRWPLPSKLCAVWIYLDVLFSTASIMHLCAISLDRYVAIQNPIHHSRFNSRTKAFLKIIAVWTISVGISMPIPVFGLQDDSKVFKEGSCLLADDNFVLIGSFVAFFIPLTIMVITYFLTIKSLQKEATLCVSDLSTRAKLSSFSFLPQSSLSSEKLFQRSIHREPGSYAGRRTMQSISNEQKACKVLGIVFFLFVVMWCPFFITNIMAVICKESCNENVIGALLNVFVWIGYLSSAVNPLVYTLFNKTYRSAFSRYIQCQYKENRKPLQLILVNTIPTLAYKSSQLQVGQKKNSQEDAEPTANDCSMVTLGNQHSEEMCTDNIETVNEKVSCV
beta cell repl = inducers of MIN6 beta-cell proliferation, primary screen, ATP luminescence, uHTS; 0.29% of 330,000 active; MIN6 cells proliferation, ATPlite luminescence, 48 h; cells starved in 0.2% serum; 100% = growth in 10% serum; proliferation, % at 10 µM; AID 2380, 2010;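 active means compounds whose signal lies at least 3.5 SD above the mean of all wells on their plate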;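 further: 0% = DMSO-treated cells in low-serum medium and 100% = 10% serum control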
ANO1 activ = TMEM16A chloride channel activators or potentiators, primary screen, cell-based, HTS. 0.3% of 340,000 active. Anoctamin-1 (Mus musculus), Q8BHY3. HEK293 TMEM16A/YFP-H148Q/I152L, iodide quench fluorescence; hits give low values. B-score at 10 µM. AID 623877, 2012;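 active means fluorescence-ratio B-score plate-corrected deviation score at least 3 library SD below zero, with starting fluorescence score within 5 deviations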;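 further: channel opened by trigger with iodide after compound preincubation; score built on the fluorescence ratio of max minus min over baseline; more negative score means more quench and so TMEM16A activation or potentiation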
MC4R barr agon = MC4R agonists recruiting beta-arrestin, primary screen, cell-based, luminescence, agonist arm of biased-ligand search | Melanocortin receptor 4 (Homo sapiens), P32245 | U2OS MC4R beta-arrestin complementation; percent of melanotan II response, DMSO zero | activation, % at 8.9 µM | 0.98% of 360,000 active | AID 540308, 2011;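 active means activation above a per-plate cutoff, the mean activation of sample wells on that plate plus 3 SD, cut at about 8% in these data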
TMEM16A reconf = TMEM16A chloride channel inhibitors, confirmation, cell-based, re-confirmation. HEK293 TMEM16A/YFP-H148Q, iodide quench fluorescence; ionomycin added to raise cell calcium. 39% of 2,300 active. inhibition, % at 10 µM. shares compounds with ANO1 block. AID 652189, 2013;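 active means mean duplicate percent inhibition, scaled so buffer wells are 0 and the reference blocker 100, over three buffer SD above buffer mean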
HEK293 Ca mobil = calcium mobilization in TMEM16A/YFP HEK293 cells, confirmation, counter-screen for TMEM16A inhibitor project | calcium response (% of ionomycin), % at 10 µM | Fluo4 calcium mobilization | AID 652231, 2013 | 2% of 2,300 active | shares compounds with ANO1 block;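 active means duplicate-averaged calcium signal over 20% of the ionomycin maximum, relative to buffer baseline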;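 further: each well's signal is peak minus trough fluorescence divided by its pre-addition baseline; 0% = buffer wells and 100% = ionomycin wells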
Parental YFP cnt = iodide YFP quench changes in parental YFP-HEK293, counter-screen for TMEM16A inhibitor project, cell-based; YFP ratio F(max-min)/F0 at 10 µM; ionomycin; 2,300 tested, under 10 active; AID 652233, 2013; shares compounds with ANO1 block;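 active means yellow fluorescent protein signal ratio exceeding the buffer control mean by over 5 SD of those controls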;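 further: ratio is mean of duplicate wells from kinetic YFP trace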
ClC-1 rat inh = ClC-1 chloride channel inhibition, selectivity assay for TMEM16A inhibitor project, cell-based, voltage-dependent ClC-1 | shares compounds with ANO1 block | CHO ClC-1-YFP, iodide influx fluorescence quench; iodide control reads 0, buffer control 100 | ratio percent, % at 10 µM | 2,300 tested, under 10 active;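 active means duplicate-mean ratio percent above the mean of iodide-only control wells, which defines zero, plus 5 of their SD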;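 further: higher percent means stronger block of ClC-1 iodide influx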
Numbers without * were called inactive.

Screening NS(=O)(=O)c1cc2c(cc1Cl)NC(Cc1ccccc1)NS2(=O)=O (centres undefined) returned MC4R antagonist 0.8, ANO1 block inactive, HTR2A ag 5.6, beta cell repl -3.9, ANO1 activ inactive, MC4R barr agon -3.5, TMEM16A reconf inactive, HEK293 Ca mobil inactive, Parental YFP cnt -0.915 and ClC-1 rat inh -10.5.
For CC(C)(C)NC1=CC(=O)OC12CCCCC2 the results were MC4R antagonist 6.4, ANO1 block inactive, HTR2A ag 0.9, beta cell repl 1.2, ANO1 activ inactive, MC4R barr agon 0.5, TMEM16A reconf inactive, HEK293 Ca mobil inactive, Parental YFP cnt -0.896 and ClC-1 rat inh -0.5.
Cc1cc(=O)c2ccccc2n1CC(=O)NCc1ccccc1 was read as MC4R antagonist 4.2, ANO1 block inactive, HTR2A ag 1.2, beta cell repl -0.6, ANO1 activ inactive and MC4R barr agon 0.4.
`COc1cccc(-c2ccc3c(c2)O[C@H](CN(C)C(=O)c2ccccc2F)[C@H](C)CN([C@H](C)CO)S3(=O)=O)c1` gave MC4R antagonist 26.1, HTR2A ag 2.1 and MC4R barr agon -0.3.
For NC1=NC[C@@H](Cc2ccc(O)cc2)N1CCc1cc(C(F)(F)F)cc(C(F)(F)F)c1 the results were MC4R antagonist 3.0, ANO1 block inactive, HTR2A ag -9.6, beta cell repl 4.1, ANO1 activ inactive and MC4R barr agon 1.5.
`CCCCn1c(/N=C/c2c[nH]c3ccccc23)nc2ccccc21` gave MC4R antagonist -4.0, ANO1 block inactive, HTR2A ag 2.1, beta cell repl -4.9, ANO1 activ inactive and MC4R barr agon 6.6.
CC1(C(=O)Nc2ccc(F)cc2F)CCN1C(=O)Cc1ccccc1 (centres undefined) was read as MC4R antagonist -5.4, HTR2A ag -1.8 and MC4R barr agon 1.5.
For CCOC(=O)c1ccc(NC(=O)C2CCCN(S(=O)(=O)c3ccc(F)cc3)C2)cc1 (centres undefined) the results were MC4R antagonist -4.0, ANO1 block 25*, HTR2A ag 4.0, beta cell repl -3.8, ANO1 activ inactive, MC4R barr agon -0.8, TMEM16A reconf 17.5%*, HEK293 Ca mobil inactive, Parental YFP cnt -1.11 and ClC-1 rat inh -4.5.
For COc1cc(C(=O)NCCCN2CCCC2=O)cc(Br)c1OCc1ccccc1 the results were MC4R antagonist -6.5, HTR2A ag -5.2, beta cell repl -2.7, ANO1 activ inactive and MC4R barr agon -0.1.
Cc1ccc(NC(=O)c2c(C(F)(F)F)nn(C)c2SCc2cccc(C(F)(F)F)c2)cc1C was read as MC4R antagonist 6.0, ANO1 block 100*, HTR2A ag -0.1, beta cell repl -6.3, ANO1 activ inactive, MC4R barr agon 0.2, TMEM16A reconf inactive, HEK293 Ca mobil inactive, Parental YFP cnt -0.981 and ClC-1 rat inh -8.0.
Cc1nc(NCc2ccc3c(c2)OCO3)c2oc3ccccc3c2n1 was read as MC4R antagonist 3.0, ANO1 block 25*, HTR2A ag -4.2, beta cell repl -1.0, ANO1 activ inactive, MC4R barr agon 1.5, TMEM16A reconf inactive, HEK293 Ca mobil inactive, Parental YFP cnt -1.17 and ClC-1 rat inh -4.0.
`COc1cccc(/C=C2\CCC(C3CCCC3)C2=O)c1OC` (centres undefined) gave MC4R antagonist 6.8, ANO1 block 25*, HTR2A ag -2.3, beta cell repl -4.1, ANO1 activ inactive, MC4R barr agon 2.1, TMEM16A reconf 18.0%*, HEK293 Ca mobil inactive, Parental YFP cnt -0.981 and ClC-1 rat inh -8.0.
`CCCc1nc2ccc(C)cn2c1Cc1ccc(OC)cc1C` gave HTR2A ag 2.0.
Screening CCOc1ccc(C2=Nn3c(nnc3-c3ccccc3OC)SC2)cc1 returned MC4R antagonist -21.3, ANO1 block inactive, HTR2A ag -5.0, ANO1 activ inactive and MC4R barr agon -2.5.
Cc1cc(Cl)ccc1OCCCC(=O)Nc1cccnc1 was read as MC4R antagonist -1.4, ANO1 block 25*, HTR2A ag -0.4, beta cell repl -0.2, ANO1 activ inactive, MC4R barr agon -2.2, TMEM16A reconf 22.0%*, HEK293 Ca mobil inactive, Parental YFP cnt -0.86 and ClC-1 rat inh -1.5.
`CCOC(=O)C1(C)CCCN(C(=O)c2ccc3c(c2)CCO3)C1` (centres undefined) gave MC4R antagonist -1.9, HTR2A ag 2.1 and MC4R barr agon 1.1.
FC(F)(F)c1cnc(N2CCCN(C(=S)Nc3ccccc3)CC2)c(Cl)c1 was read as MC4R antagonist 1.7, ANO1 block 100*, HTR2A ag 3.1, beta cell repl -3.9, ANO1 activ inactive, MC4R barr agon 1.9, TMEM16A reconf 33.0%*, HEK293 Ca mobil inactive, Parental YFP cnt -0.853 and ClC-1 rat inh -8.0.
`Cc1cc(OCC(=O)Nc2ccncc2)c(C)cc1Br` gave MC4R antagonist 5.5, ANO1 block 25*, HTR2A ag 2.9, beta cell repl -6.1, ANO1 activ inactive, MC4R barr agon 1.1, TMEM16A reconf 34.0%*, HEK293 Ca mobil inactive, Parental YFP cnt -0.876 and ClC-1 rat inh 0.5.

Assay outcomes: PubChem BioAssay, several laboratories
